Laboratory results reported in ChEMBL document CHEMBL3868629, “Discovery of novel N-phenyl 1,4-dihydropyridines with a dual mode of antimycobacterial activity” (Bioorg Med Chem Lett, 2016).

Assays:
[1] = system: Mycobacterium tuberculosis; assay: Antitubercular activity against Mycobacterium tuberculosis H37Rv expressing GFP assessed as growth inhibition at 1 ug/ml measured after 7 days by fluorescence analysis relative to control; type: functional; conditions: 168 h, read-out: GI
How it was run: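 GFP-expressing H37Rv cultured in 7H9 with 10% OADC, 0.05% Tween 80 and 0.2% glycerol, sealed under an air-permeable membrane. Growth was read as fluorescence (excitation 485 nm, emission 528 nm) after seven days, in triplicate. Fluorescence tracks bacterial growth.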

[2] = target: T1, Multidrug efflux ATP-binding/permease protein Rv0194 (Mycobacterium tuberculosis (strain ATCC 25618 / H37Rv)) (UniProt O53645); assay: Inhibition of GFP-fused Mycobacterium tuberculosis H37Rv Rv0194 assessed as potentiation of ciprofloxacin-mediated antitubercular activity by measuring fold increase in ciprofloxacin growth inhibition at 0.3 ug/ml
T1 sequence (whole entry): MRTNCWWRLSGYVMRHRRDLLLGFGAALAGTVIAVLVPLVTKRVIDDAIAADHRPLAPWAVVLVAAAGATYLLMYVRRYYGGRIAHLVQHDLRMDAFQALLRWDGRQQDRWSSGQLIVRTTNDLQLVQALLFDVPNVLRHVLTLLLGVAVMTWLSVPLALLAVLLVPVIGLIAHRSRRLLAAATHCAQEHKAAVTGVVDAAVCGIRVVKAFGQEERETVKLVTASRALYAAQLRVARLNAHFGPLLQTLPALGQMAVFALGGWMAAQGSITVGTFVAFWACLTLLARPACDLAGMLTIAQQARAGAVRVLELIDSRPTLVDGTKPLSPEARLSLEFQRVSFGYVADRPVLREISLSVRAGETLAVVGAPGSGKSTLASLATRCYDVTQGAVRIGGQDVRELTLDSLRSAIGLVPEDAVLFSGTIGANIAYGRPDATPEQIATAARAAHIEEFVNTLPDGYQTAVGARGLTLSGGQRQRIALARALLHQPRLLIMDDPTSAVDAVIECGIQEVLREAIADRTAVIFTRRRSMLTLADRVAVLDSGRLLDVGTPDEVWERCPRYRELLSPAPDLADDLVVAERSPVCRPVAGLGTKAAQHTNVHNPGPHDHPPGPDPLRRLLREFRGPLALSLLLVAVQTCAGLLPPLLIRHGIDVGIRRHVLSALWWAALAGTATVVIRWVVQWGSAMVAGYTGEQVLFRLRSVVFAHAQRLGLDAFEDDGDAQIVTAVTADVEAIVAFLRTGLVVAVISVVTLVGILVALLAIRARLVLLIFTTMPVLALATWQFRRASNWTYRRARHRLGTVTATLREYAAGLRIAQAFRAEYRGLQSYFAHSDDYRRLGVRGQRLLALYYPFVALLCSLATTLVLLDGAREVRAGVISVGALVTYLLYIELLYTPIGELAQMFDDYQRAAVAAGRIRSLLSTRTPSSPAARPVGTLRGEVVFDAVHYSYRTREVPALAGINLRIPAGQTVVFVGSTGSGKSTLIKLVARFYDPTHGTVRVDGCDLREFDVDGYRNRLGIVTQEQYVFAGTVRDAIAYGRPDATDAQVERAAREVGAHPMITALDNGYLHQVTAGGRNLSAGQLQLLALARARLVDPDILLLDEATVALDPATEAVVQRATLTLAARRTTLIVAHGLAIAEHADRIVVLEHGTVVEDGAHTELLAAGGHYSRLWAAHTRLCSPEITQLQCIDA

[3] = target: ATP-dependent translocase ABCB1 (Homo sapiens, UniProt P08183); assay: Inhibition of human ABCB1 expressed in mouse T-lymphoma cells assessed as rhodamine-123 accumulation by measuring fluorescence activity ratio at 1 uM by flow cytometry relative to control; type: cell-based
[4] = target: T1, Multidrug efflux ATP-binding/permease protein Rv0194 (Mycobacterium tuberculosis (strain ATCC 25618 / H37Rv)); assay: Inhibition of GFP-fused Mycobacterium tuberculosis H37Rv Rv0194 assessed as potentiation of ciprofloxacin-mediated antitubercular activity by measuring ciprofloxacin growth inhibition at 0.3 ug/ml (reference value: 19%)
How it was run: (§1)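 The antitubercular drug at set concentrations was tested alone and combined with the test compound held at 0.3 µg/mL. The GFP-expressing H37Rv growth assay was used: 7H9 with 10% OADC, 0.05% Tween 80 and 0.2% glycerol, seven days of culture, fluorescence at 485/528 nm, triplicates.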

[5] = target: T1, Multidrug efflux ATP-binding/permease protein Rv0194 (Mycobacterium tuberculosis (strain ATCC 25618 / H37Rv)); assay: Inhibition of GFP-fused Mycobacterium tuberculosis H37Rv Rv0194 assessed as potentiation of clofazimine-mediated antitubercular activity by measuring clofazimine growth inhibition at 0.3 ug/ml (reference value: 39%); how it was run: as §1

Chain of ATP-dependent translocase ABCB1 (P08183 whole entry, the tested form may be a part): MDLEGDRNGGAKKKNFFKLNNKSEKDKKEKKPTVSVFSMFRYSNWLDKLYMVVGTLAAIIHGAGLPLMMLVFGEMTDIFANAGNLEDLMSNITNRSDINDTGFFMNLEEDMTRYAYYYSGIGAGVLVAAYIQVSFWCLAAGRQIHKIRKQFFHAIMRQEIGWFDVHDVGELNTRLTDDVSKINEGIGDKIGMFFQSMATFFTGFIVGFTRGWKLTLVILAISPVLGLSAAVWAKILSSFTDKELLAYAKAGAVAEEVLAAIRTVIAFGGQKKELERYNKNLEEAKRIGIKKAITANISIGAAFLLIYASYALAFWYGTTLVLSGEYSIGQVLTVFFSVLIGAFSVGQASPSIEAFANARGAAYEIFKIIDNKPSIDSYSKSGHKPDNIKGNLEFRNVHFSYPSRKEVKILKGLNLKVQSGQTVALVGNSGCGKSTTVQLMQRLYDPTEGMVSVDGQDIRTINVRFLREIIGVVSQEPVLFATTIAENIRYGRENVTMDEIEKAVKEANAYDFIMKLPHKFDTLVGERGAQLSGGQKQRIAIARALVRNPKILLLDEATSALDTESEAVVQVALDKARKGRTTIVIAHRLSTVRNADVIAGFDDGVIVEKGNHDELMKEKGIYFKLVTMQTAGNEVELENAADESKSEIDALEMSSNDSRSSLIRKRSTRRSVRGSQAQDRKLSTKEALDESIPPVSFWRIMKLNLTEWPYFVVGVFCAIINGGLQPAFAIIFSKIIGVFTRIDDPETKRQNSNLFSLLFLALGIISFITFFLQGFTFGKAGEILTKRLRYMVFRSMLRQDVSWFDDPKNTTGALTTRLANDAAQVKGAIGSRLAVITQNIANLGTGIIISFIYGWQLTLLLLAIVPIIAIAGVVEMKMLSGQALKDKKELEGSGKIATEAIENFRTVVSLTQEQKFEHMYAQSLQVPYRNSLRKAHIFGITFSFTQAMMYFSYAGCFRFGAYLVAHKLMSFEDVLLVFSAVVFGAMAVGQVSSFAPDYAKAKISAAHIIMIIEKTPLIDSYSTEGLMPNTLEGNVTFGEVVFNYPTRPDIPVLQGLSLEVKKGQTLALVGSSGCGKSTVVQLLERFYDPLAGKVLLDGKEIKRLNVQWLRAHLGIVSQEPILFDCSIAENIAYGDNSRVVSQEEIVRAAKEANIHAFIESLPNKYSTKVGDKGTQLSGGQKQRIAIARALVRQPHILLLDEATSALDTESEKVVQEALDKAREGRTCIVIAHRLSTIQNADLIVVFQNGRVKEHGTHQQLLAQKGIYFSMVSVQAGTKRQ

Row | Structure (SMILES) | inhibition of growth at 1 µg/mL [1] [%] | fold change (FC) [2] | Ratio [3] | growth inhibition (GI) [4] [%] | growth inhibition (GI) [5] [%]
1 | NNC(=O)c1ccncc1 [ISONIAZID] | 97 | – | – | – | –
2 | CCOC(=O)C1=CN(c2ccccc2)C=C(C(=O)OCC)C1c1ccc(OC)c(OC)c1 | 30 | 2.5 | 7.3 | 46 | 60
3 | CCOC(=O)C1=CN(c2ccccc2)C=C(C(=O)OCC)C1c1ccc(OC)cc1 | 25 | – | – | – | –
4 | CCOC(=O)C1=CN(c2ccc(OC)cc2)C=C(C(=O)OCC)C1c1ccc(OC)c(OC)c1 | 60 | – | 5.2 | – | –
5 | CCOC(=O)C1=CN(c2ccccc2)C=C(C(=O)OCC)C1c1ccccc1 | 57 | – | 4.3 | – | –
6 | CCOC(=O)C1=CN(c2ccc(OC)cc2)C=C(C(=O)OCC)C1c1ccc(OC)cc1 | 35 | – | 1.2 | – | –
7 | CCOC(=O)C1=CN(c2ccc(OC)cc2)C=C(C(=O)OCC)C1c1cccc(OC)c1 | 41 | – | 3.4 | – | –
8 | CCOC(=O)C1=CN(c2ccccc2)C=C(C(=O)OCC)C1c1cccc(OC)c1 | 61 | – | 1.1 | – | –
9 | CCOC(=O)C1=CN(c2ccc(OC)cc2)C=C(C(=O)OCC)C1c1ccccc1 | 60 | – | 3.9 | – | –
